# Screening results from PubChem BioAssay.
# Yeast lifespan up – extends the lifespan of yeast | actives 0.68% (n = 130,000) | S. cerevisiae growth with nicotinamide, OD615; deaD strain in restrictive glucose medium | inhibition of the nicotinamide effect, % at 10 µM;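 active = inhibition above a set limit, placed 3 SD over the median of all compounds, cut at about 26% in these data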;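 also: 0% = nicotinamide-treated wells and 100% = cells grown without nicotinamide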
#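 Assay system: engineered S. cerevisiae DeaD replicative-lifespan strain, galactose-grown log-phase cells; medium: restrictive CSMM-D dextrose medium; also added: nicotinamide, 1.5 mM, co-present with compound; schedule: 48 h compound exposure at 30 °C, humidified; detection: absorbance at 615 nm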
# WT yeast gro inh – growth inhibition of WT yeast, mitochondrial fusion screen. actives 2.1% (n = 190,000). AID 1362. mitochondrial fusion phenotypic screen, WT strain. inhibition, % at 10 µM; in the data active = inhibition above about 58%; tested in S. cerevisiae
# Measles CPE – protection of cells from measles virus. Measles virus-infected cells, CPE protection, absorbance. protection (pct of control), % at 4 µM. actives 1.5% (n = 140,000). AID 841; in the data active = protection mostly above about 24%, no sharp cut-off; inactive = mostly below about 26%
# BB579 growth dn – reduces growth of yeast BB579 in restrictive medium | actives 0.51% (n = 140,000) | inhibition, % at 10 µM | S. cerevisiae BB579 growth, OD615, 48 h;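 active = inhibition above a set limit, 3 SD over the mean compound inhibition, cut at about 44% in these data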
#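 Assay system – yeast BB579 (DeaD) · Dosing – single compound dose of 10 µM, 0.25% DMSO final · Detection – OD615 turbidity measurement · Buffer or medium – CSMM-D restrictive synthetic medium containing dextrose (glucose) · Benchmarks – positive control amphotericin B 10 µg/mL · Incubation – 48 h exposure, 30 °C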
# DAT uptake mod – human DAT dopamine uptake with cocaine, either direction; LLC-PK1 hDAT cells, [14C]-dopamine uptake with cocaine IC80; actives deviate in either direction; actives 1.3% (n = 110,000); B-score at 10 µM;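 active = Z score or B-score, a plate-position-corrected score, falls beyond the plate's 99.7% confidence bounds, in either direction; inactive = both scores lie inside the 99.7% bounds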;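 also: scored against the spread of the other compound wells on the same plate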
# Target sequence (Q01959 whole entry, looked up): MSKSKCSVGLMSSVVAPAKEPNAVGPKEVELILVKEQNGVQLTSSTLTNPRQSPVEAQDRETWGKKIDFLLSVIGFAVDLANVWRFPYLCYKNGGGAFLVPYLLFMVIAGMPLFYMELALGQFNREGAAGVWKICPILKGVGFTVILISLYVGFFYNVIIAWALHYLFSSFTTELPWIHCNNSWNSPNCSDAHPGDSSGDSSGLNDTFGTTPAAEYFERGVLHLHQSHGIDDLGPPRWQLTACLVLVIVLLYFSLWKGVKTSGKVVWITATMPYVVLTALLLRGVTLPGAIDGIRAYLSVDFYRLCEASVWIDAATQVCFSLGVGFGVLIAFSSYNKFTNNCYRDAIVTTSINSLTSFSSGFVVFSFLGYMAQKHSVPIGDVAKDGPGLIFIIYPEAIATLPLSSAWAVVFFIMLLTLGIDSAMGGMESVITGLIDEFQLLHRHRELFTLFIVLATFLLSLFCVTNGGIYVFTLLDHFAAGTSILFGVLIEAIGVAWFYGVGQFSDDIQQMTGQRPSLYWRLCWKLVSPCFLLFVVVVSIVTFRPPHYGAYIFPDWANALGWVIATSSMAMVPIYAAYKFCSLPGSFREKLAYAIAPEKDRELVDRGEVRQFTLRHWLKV
# RAM network inh – blocks the yeast RAM network; S. cerevisiae dse1pr::URA3 reporter, 5-FOA growth OD615, 2 d; analog-sensitive cbk1-as2 kinase mutant strain; inhibition, % at 50 µM; actives 1.8% (n = 190,000); AID 868;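 active = inhibition above a set limit, 3 SD over mean compound inhibition, cut at about 8.4% in these data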;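 also: 0% = DMSO-only wells with no growth and 100% = 10 µM 1-NA-PP1 full growth; inhibition rescues growth on 5-FOA so higher OD means more RAM inhibition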
# Active calls of the source: *; nt = no result given. Compounds with a hit are over-represented: about 6.1% of the library has one in this group of screens.
SMILES,Yeast lifespan up,WT yeast gro inh,Measles CPE,BB579 growth dn,DAT uptake mod,RAM network inh
CN1N=C(c2ccc(F)c(F)c2)CSC1=NCc1ccccc1,nt,69*,nt,nt,nt,0
CCOC(=O)C1CCN(S(=O)(=O)c2cc(Br)cc3c2N(C(C)=O)C(C)C3)CC1 (stereo unspecified),-4,10,11,-41,0.52,0
Fc1cccc(Cn2cc(C(=S)N3CCCCC3)c3ccccc32)c1,-15,76*,20,-34,0.47,4
O=C1NC2(CCCCC2)N=C1c1ccc(Br)cc1,-13,-10,64*,-34,-0.028,3
CCOC(=O)c1cnc(SC2CC(=O)N(c3cccc(OC)c3)C2=O)nc1N (stereo unspecified),3,-24,29,-18,1.3,10*
COC(=O)CNC(=O)c1c(-c2ccccc2Cl)noc1C,6,-3,5,-90,0.17,1
Clc1ccc(Cn2nnc(-c3ccc(CN4CCOCC4)cc3)n2)cc1,8,51,3,-42,1.2,0
CCOc1ccc(N2C(=O)CS/C2=N/NC(=O)COc2ccc3ccccc3c2)cc1,-14,21,4,-11,2.4*,3
CCOC(=O)CC(=O)CSc1ncnc2c1cnn2-c1ccccc1,-3,19,17,-63,0.45,3
CN(C)S(=O)(=O)c1cccc(NC(=O)CSc2nc3c(cc2C#N)C(=O)CC(C)(C)C3)c1,-3,13,16,-26,nt,6
FC(F)(F)c1ccccc1NC(=S)N/N=C1\CC2CC=CC12 (stereo unspecified),nt,21,nt,nt,nt,-1
COC(=O)c1nn(C23CC4CC(CC(C4)C2)C3)c2c1C(=O)N(c1ccc(Br)cc1)C2=O,-3,43,7,-43,0.2,3
COc1cc(OC)cc(C(=O)N[C@H](C(=O)OCC(N)=O)C(C)C)c1,7,-3,3,-39,nt,0
Cc1ccc2nc(-c3ccccc3)c(CN3CCN(c4ccccc4F)CC3)n2c1,nt,83*,nt,nt,nt,2
COC(=O)c1cn(-c2ccccc2)nc1-c1ccncc1,-5,9,29,2,1.8*,1
CC1CC(=O)NN=C1c1ccc(NCCO)c([N+](=O)[O-])c1 (stereo unspecified),-2,10,5,-15,-2.6*,2
CO/N=C/c1ccc(Sc2ccccc2)c([N+](=O)[O-])c1,-10,-14,5,-28,0.27,1
N#Cc1nc(COc2ccccc2)oc1N1CCC(Cc2ccccc2)CC1,6,0,3,-62,-1.1,11*
COc1ccccc1NS(=O)(=O)c1ccc(Cl)c(NC(=O)c2sc3cc(Cl)ccc3c2Cl)c1,nt,14,nt,nt,nt,9.0*
CC(C)(C)NC(=O)C(c1cccs1)N(CC1CCCO1)C(=O)c1ccc(-c2ccccc2)[nH]1 (stereo unspecified),-3,56,16,-31,nt,5
NC(=O)/C=C\c1cn(-c2ccccc2)nc1-c1ccc2c(c1)OCCO2,-3,-2,15,-8,nt,3
S=C(NCCSCc1ccc(Cl)c(Cl)c1)Nc1ccccc1,nt,nt,nt,nt,0.86,nt
Cn1c(SC(C(=O)Nc2ccc(F)cc2)c2ccccc2)nc2ccccc21 (stereo unspecified),3,56,20,-12,nt,0
CN(C)S(=O)(=O)c1ccc(Cl)c(NC(=O)CSc2nc3c(cc2C#N)C(=O)CC(C)(C)C3)c1,0,-6,7,-26,nt,9.1*
O=C(NCC(=O)N(c1ccc2c(c1)OCO2)C(C(=O)NC1CCCC1)c1cccs1)c1ccco1 (stereo unspecified),-26,10,66*,-36,-0.43,3
SMILES,Yeast lifespan up,WT yeast gro inh,Measles CPE,BB579 growth dn,DAT uptake mod,RAM network inh
O=C(Nc1ccc(F)cc1)Nc1nnc(-c2ccco2)s1,nt,-5,nt,nt,nt,7
COc1cc(/C=C2/SC(=O)N(Cc3ccccc3Cl)C2=O)ccc1OCc1ccncc1,-22,3,3,-43,0.38,8
CNCCOc1nc(N2CCOCC2)nc(C)c1[N+](=O)[O-],0,-7,56*,-12,nt,1
O=c1c2c3c(sc2nc(NCCO)n1CCc1ccccc1)CCCCC3,-10,70*,nt,-9,nt,6
CNC(=S)N/N=C/c1cccc(OCc2ccccc2F)c1,-6,67*,34,-16,nt,2
CN(NC(=S)Nc1ccc(OC(F)F)cc1)C(=S)Nc1ccc(OC(F)F)cc1,-7,65*,36,-32,nt,1
COc1cc2nc(C3CCC3)nc(N3CCN(c4ccccc4OC)CC3)c2cc1OC,-7,83*,11,-43,nt,0
CCNC(=S)N/N=C/c1cc(C)n(-c2ccc(Cl)cc2)c1C,nt,73*,nt,nt,nt,0
Cc1ccc(NC(=O)c2c(Cl)nc3ccccn23)cc1,nt,-7,nt,nt,nt,3
c1ccc(-c2cccc(-c3ccccn3)n2)nc1,-29,7,5,99*,1.5,-1
CCOC(=O)c1cnn(-c2cc(C)cc(C)c2)c1N,nt,0,nt,nt,nt,1
CCOc1ccccc1OCCOc1ccccc1OC(C)C,-8,-13,8,12,-0.15,18*
CN(C)c1ccc(-c2noc(C3CCN(S(=O)(=O)c4cccc(C(=O)O)c4)CC3)n2)cc1,-2,16,6,-51,1.3,9.8*
Cc1cc(C)c(C)c(S(=O)(=O)N2CCN(CC(=O)Nc3sccc3C#N)CC2)c1C,3,-8,1,-48,nt,4
Fc1ccccc1Cc1noc(CN2CCN(C/C=C/c3ccccc3)CC2)n1,nt,20,nt,nt,nt,1
Cc1cccc(Cn2c(CN3CCN(Cc4ccccc4)CC3)nc3c2c(=O)[nH]c(=O)n3C)c1,-12,3,11,3,1.8,1
CCN(CC)S(=O)(=O)c1ccc(NC(=O)CSc2cccc[n+]2[O-])cc1,-5,1,4,65*,-0.74,-1
Cc1ccccc1Nc1nc(NCc2ccco2)c2ccccc2n1,nt,79*,nt,nt,nt,1
O=C1Nc2ccc(Cl)cc2/C1=C/C1CC=CCC1 (stereo unspecified),7,62,29,19,nt,-1
CC1(C)Cc2c(sc3nc(SCC(=O)NCc4ccco4)n(-c4ccccc4)c(=O)c23)CS1,2,3,11,-32,2.8*,3
CCCCCn1c(SCC(=O)CC(=O)OCC)nc2cc(C(=O)N3CCC(C(N)=O)CC3)ccc2c1=O,nt,-8,nt,nt,nt,3
Cc1cccc(NC(=O)CCNS(=O)(=O)c2cccc3nsnc23)c1,-3,3,5,2,1.8*,4
